Active and inactive are the calls of the source. No cut-off for these calls is given here.
Key:
[1] = Binding affinity to IYHPNINSNGSICLDILR assessed as covalent adduct formation with Cys85 residues after 1 hr by LC/MS/MS analysis
[2] = Half life in rat liver microsomes at 5 uM in preincubated for 3 mins followed by NADPH addition measured up to 90 mins; type: ADME, microsome
Procedure, shortened: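 Rat liver microsomes (0.5 mg/mL) were used in 100 mM potassium phosphate, pH 7.4, with compound at 5 µM final. After 3 min preincubation at 37 °C, an NADPH-generating system was added (4 mM MgCl2, 1 mM NADP+, 10 mM glucose 6-phosphate, 1 unit/mL G6PDH). Incubation continued for 0–90 min and was stopped with ice-cold acetonitrile.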

[3] = Oral bioavailability in Sprague-Dawley rat at 5 mg/kg via gavage by LC-MS/MS analysis; type: ADME, organism-based; details: in vivo
Procedure, shortened: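 Male Sprague-Dawley rats (about 200‒220 g; n = 6) were fasted overnight and gavaged with 5 mg/kg as a suspension in 0.5% methylcellulose. Blood was taken from the orbital artery at 0.083–24 h into heparin tubes. Plasma was quantified by LC/MS/MS (ESI, MRM), with noncompartmental analysis. Bioavailability was referenced to a 1 mg/kg iv dose. Values are mean ± SD.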

Rattus norvegicus = assay: Antiarthritic activity in Wistar rat Freund's adjuvant-induced arthritis model assessed as reduction in arthritis index score at 5 to 20 mg/kg, po qd administered on day 10 to 20 postimmunization measured every 2 to 3 days during compound dosing; type: functional, organism-based
Procedure, shortened: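 Adjuvant arthritis was induced by intradermal CFA (0.1 mL) into the base of the left hind paw (day 0), with a boost 10 days later. Rats were dosed orally once daily at 5 or 20 mg/kg from day 10 to day 20, with 10 rats per group. Vehicle controls received 0.3% sodium carboxymethylcellulose. Two blinded observers scored the animals every 2 or 3 days. Data are mean ± S.E.M.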

[4] = Half life in rat plasma at 5 uM; type: ADME, cell-free
Procedure, shortened: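 Compound (5 µM final, from a 25 mM DMSO stock) was incubated at 37 °C in rat plasma (0–90 min) or rat whole blood (0, 5, 10, 30, 60, 90 min). Reactions were quenched with ice-cold acetonitrile, centrifuged, and the supernatants analysed.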

[5] = target: T1, Ubiquitin-conjugating enzyme E2 H (Homo sapiens) (UniProt P62256); assay: Inhibition of UbcH2 (unknown origin) at 2.5 to 10 uM preincubated for 15 mins followed by E1, Ub and ATP addition measured after 40 mins by Western blot analysis
T1 sequence (whole entry): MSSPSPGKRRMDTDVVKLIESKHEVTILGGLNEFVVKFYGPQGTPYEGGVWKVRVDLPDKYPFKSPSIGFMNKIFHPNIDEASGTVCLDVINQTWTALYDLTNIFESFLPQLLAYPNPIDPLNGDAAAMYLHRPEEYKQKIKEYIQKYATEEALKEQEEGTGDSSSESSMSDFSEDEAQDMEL

[6] = Volume of distribution at steady state in Sprague-Dawley rat at 1 mg/kg, iv by LC-MS/MS analysis; type: ADME, organism-based; details: in vivo, read-out: Vdss
Procedure, shortened: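 Male Sprague-Dawley rats (about 200‒220 g; n = 6) were fasted overnight and given a single 1 mg/kg iv dose in DMSO:castor oil:saline (3:3:94). Blood was sampled from the orbital artery into heparin tubes. Plasma was analysed by LC/MS/MS (ESI, MRM), and parameters came from noncompartmental analysis. Values are mean ± SD.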

in vitro = details: human, HEK-293T cells

Activity [1]: Active | half-life at 5 µM [2]: 2.11 h | bioavailability [3]: 16.8% | half-life at 5 µM [4]: 1.43 h | inhibition [5]: inactive | Vd [6]: 6.26 L/kg
Compound: C=C1C(=O)O[C@H]2c3c(C)c(OCc4ccccc4Br)cc(C)c3CC[C@@H]12
Activity (Rattus norvegicus): Active | cytotoxicity at 5 µM (in vitro): < 20%

Source: ChEMBL document CHEMBL4028851, “Discovery of Potent Small-Molecule Inhibitors of Ubiquitin-Conjugating Enzyme UbcH5c from α-Santonin Derivatives” (J Med Chem, 2017)
